According to ChEMBL document CHEMBL3596120, “Discovery of natural alkaloid bouchardatine as a novel inhibitor of adipogenesis/lipogenesis in 3T3-L1 adipocytes” (Bioorg Med Chem, 2015):
The source made the active and inactive calls. The rule behind the calls is not given here.

Key:
3T3-L1 [1] = assay: Effect on in AMPKalpha protein expression in mouse 3T3L1 cells at 25 uM after 0.5 to 4 hrs by Western blot method; format: functional, cell-based
3T3-L1 [2] = assay: Inhibition of adipogenesis in mouse 3T3L1 cells assessed as reduction in triglyceride content at 0.2 mM by colorimetric assay; format: functional, cell-based
3T3-L1 [3] = assay: Increase in AMPKalpha Thr172 phosphorylation in mouse 3T3L1 cells at 0.2 mM after 9 days by Western blot method; format: cell-based
Procedure, shortened: (§1)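 Mouse 3T3-L1 cells taken through the differentiation protocol, with compound or DMSO vehicle given from day 0 and renewed at day 3. Cells lysed on ice for 0.5 h in RIPA with PMSF, Na3VO4, NaF and protease inhibitors, then centrifuged at 12,000g. Lysates run on 12% SDS-PAGE and transferred to PVDF. Blots probed overnight at 4 °C and detected with HRP secondary. Bands quantified by optical density against GAPDH. Three independent experiments.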

3T3-L1 [4] = assay: Activation of AMPK in mouse 3T3L1 cells assessed as increase in ACC Ser79 phosphorylation at 0.2 mM after 9 days by Western blot method; format: cell-based; procedure, shortened: as §1
[5] = Reduction in SCD1 protein expression in mouse 3T3L1 cells at 0.2 mM after 3 days by Western blot method; format: functional, cell-based; conditions: 3T3-L1
Procedure, shortened: (§2)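 3T3-L1 preadipocytes grown in DMEM with 10% FBS at 37 °C under 5% CO2. Differentiation starts 2 days post-confluence (day 0) with IBMX, 100 ng/mL dexamethasone and insulin for 3 d, then insulin in 10% FBS/DMEM for 3 d, then basic medium for 3 d. Compound is added on day 0 and renewed at day 3. Vehicle control receives the same volume of DMSO.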

[6] = Reduction in SREBP-1c protein expression in mouse 3T3L1 cells at 0.2 mM after 3 days by Western blot method; format: functional, cell-based; conditions: 3T3-L1; procedure, shortened: as §2
[7] = Reduction in PPARgamma protein expression in mouse 3T3L1 cells at 0.2 mM after 3 days by Western blot method; format: functional, cell-based; conditions: 3T3-L1; procedure, shortened: as §2
[8] = Reduction in C/EBPalpha protein expression in mouse 3T3L1 cells at 0.2 mM after 3 days by Western blot method; format: functional, cell-based; conditions: 3T3-L1; procedure, shortened: as §1
[9] = Reduction in FAS protein expression in mouse 3T3L1 cells at 0.2 mM after 3 days by Western blot method; format: functional, cell-based; conditions: 3T3-L1; procedure, shortened: as §2

NC(=O)c1ncn([C@@H]2O[C@H](CO)[C@@H](O)[C@H]2O)c1N
Activity (3T3-L1 [1]): inactive
Activity (3T3-L1 [2]): Active
Activity (3T3-L1 [3]): Active
Activity (3T3-L1 [4]): Active
Activity [5]: Active
Activity [6]: Active
Activity [7]: Active
Activity [8]: Active
Activity [9]: Active
